Assay [1] addresses T1, D(3) dopamine receptor (Homo sapiens, UniProt P35462). Nature of the assay: Displacement of [3H]spiperone from human cloned dopamine D3 expressed in CHO cells. The class given is cell-based. The arrangement: concentration or dose not given beside the values. The procedure, abridged:
(§1)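 Competition binding used membranes from CHO cells expressing human D2long, D2short, D3 or D4.4, with 0.5 nM final [3H]spiperone. Screening was run at 100 nM and 1 nM test compound in triplicate. Ki values come from nonlinear regression, as means of 2–4 experiments each run in triplicate.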
In general terms: Displacement assays read how much labelled ligand stays bound in the presence of the test substance.

The target of assay [2] is D(1A) dopamine receptor (Sus scrofa) (UniProt P50130). Nature of the assay: Displacement of [3H]SCH23390 from pig dopamine D1 receptor. The procedure, abridged:
(§2)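 Porcine striatal membranes were incubated with 0.3 nM [3H]SCH 23390 (Kd 0.95 nM). Protein was measured by Lowry against a BSA standard. Test compounds were screened at 100 nM and 1 nM in triplicate. Ki values were derived by nonlinear regression of competition curves, as means of 2–4 experiments each run in triplicate.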

The species named for a further assay is Sus scrofa. Nature of the assay: Displacement of [3H]prazosin from pig alpha-1 adrenergic receptor. Also on record: concentration or dose not given beside the values. The procedure, abridged:
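Porcine cortical membranes at 55 µg protein per tube, [3H]prazosin as radioligand (Kd 0.06 nM). Ki obtained by non-linear regression of competition curves, means of 2–4 experiments each run in triplicate; screening run at 10 µM, 100 nM and 1 nM test compound in triplicate.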

For assay [3], the target named is T2, D(4) dopamine receptor (Homo sapiens) (UniProt P21917).
T2 sequence (whole entry): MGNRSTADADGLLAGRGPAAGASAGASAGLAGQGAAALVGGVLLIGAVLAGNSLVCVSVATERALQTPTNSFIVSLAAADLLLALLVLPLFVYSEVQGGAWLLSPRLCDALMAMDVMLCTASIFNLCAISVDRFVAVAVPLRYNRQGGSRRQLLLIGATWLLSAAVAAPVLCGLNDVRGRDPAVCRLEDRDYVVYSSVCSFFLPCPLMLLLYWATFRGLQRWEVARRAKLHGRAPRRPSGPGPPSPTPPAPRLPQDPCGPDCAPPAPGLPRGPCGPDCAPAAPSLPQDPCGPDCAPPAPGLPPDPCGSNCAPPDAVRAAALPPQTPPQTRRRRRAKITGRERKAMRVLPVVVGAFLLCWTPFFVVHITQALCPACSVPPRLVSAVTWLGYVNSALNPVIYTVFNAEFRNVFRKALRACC
The assay can be described thus: Displacement of [3H]spiperone from human cloned dopamine D4.4 expressed in CHO cells. In kind it is cell-based. In a few lines: as §1

Assay [4] deals with T1, D(3) dopamine receptor. The assay can be described thus: Binding affinity to human cloned dopamine D3 expressed in CHO cells. The class given is cell-based.
The target in another assay is T3, D(4) dopamine receptor (Homo sapiens, UniProt P21917).
T3 sequence (P21917 whole entry): T2 sequence (whole entry)
Nature of the assay: Binding affinity to human cloned dopamine D4.4 expressed in CHO cells. The class given is cell-based.

Assay [5] deals with T4, D(2) dopamine receptor (Homo sapiens, UniProt P14416). Nature of the assay: Binding affinity to human cloned dopamine D2-long expressed in CHO cells. In kind it is cell-based. In a few lines: as §1
T4 sequence (P14416 whole entry): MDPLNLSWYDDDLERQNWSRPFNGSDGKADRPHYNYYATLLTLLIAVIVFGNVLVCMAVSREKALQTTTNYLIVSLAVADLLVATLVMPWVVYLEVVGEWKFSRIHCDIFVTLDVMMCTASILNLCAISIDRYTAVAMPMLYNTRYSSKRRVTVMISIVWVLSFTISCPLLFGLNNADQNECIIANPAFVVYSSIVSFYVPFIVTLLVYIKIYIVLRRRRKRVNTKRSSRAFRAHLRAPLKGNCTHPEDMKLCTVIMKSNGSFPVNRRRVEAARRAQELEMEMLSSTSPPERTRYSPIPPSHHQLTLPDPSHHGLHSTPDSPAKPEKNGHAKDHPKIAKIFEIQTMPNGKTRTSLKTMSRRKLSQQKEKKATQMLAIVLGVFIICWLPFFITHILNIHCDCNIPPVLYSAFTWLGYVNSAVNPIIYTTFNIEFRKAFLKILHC
Another assay concerns the target D(1A) dopamine receptor (Sus scrofa, UniProt P50130). Nature of the assay: Binding affinity to pig dopamine D1 receptor. In a few lines: as §2
For assay [6], the target named is T4, D(2) dopamine receptor. The assay can be described thus: Binding affinity to human cloned dopamine D2-short expressed in CHO cells. In kind it is cell-based. The procedure, abridged:
as §1

Assay [7] has as its target T4, D(2) dopamine receptor. Nature of the assay: Displacement of [3H]spiperone from human cloned dopamine D2-long expressed in CHO cells. In kind it is cell-based. The procedure, abridged:
as §1

Assay [8] has as its target T4, D(2) dopamine receptor. The assay can be described thus: Displacement of [3H]spiperone from human cloned dopamine D2-short expressed in CHO cells. Also on record: concentration or dose not given beside the values. The class given is cell-based. In a few lines: as §1
A short description of assay [9]: Binding affinity to pig alpha-1 adrenergic receptor. Also on record: species or system Sus scrofa. In a few lines: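 Alpha1 binding used porcine cortical membranes with [3H]prazosin (KD 0.06 nM). Protein was measured by Lowry against a BSA standard. Ki came from nonlinear regression of competition curves, as the mean of 2–4 experiments each run in triplicate.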

The values that follow come from ChEMBL document CHEMBL1154112, “Parallel synthesis of potent dopaminergic N-phenyltriazole carboxamides applying a novel click chemistry based phenol linker” (Bioorg Med Chem, 2009).

Active and inactive are the calls of the source. The calls are words filed in the database; no cut-off is given here.

T1 sequence (P35462 whole entry): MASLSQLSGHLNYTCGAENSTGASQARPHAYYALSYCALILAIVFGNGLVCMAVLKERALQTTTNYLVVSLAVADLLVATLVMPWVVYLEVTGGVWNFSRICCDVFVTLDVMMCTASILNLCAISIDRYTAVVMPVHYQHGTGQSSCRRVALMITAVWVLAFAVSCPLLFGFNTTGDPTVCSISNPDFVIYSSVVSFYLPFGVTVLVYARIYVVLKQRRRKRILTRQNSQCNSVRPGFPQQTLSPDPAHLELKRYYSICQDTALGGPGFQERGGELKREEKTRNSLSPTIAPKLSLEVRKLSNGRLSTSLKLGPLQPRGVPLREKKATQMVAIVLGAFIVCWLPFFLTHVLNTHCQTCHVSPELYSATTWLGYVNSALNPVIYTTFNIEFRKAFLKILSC
Sequence of D(1A) dopamine receptor (Sus scrofa) (P50130 whole entry): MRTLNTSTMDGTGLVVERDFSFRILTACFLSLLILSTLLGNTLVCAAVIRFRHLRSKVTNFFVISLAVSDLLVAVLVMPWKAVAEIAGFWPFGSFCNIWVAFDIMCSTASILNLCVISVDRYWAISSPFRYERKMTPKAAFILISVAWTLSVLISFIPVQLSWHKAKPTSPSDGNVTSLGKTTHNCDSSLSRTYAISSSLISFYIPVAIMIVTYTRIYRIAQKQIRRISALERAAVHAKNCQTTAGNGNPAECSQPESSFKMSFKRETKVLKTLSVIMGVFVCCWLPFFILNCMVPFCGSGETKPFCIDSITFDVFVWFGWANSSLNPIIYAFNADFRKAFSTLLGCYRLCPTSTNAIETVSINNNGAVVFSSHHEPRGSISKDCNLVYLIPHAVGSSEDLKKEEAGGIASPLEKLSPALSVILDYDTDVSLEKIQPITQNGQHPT
Sequence of D(1A) dopamine receptor (P50130 whole entry): as above

With `COc1ccc(-n2cc(C(=O)NCCCCN3CCN(c4ccccc4Cl)CC3)nn2)cc1`, the Activity on D(3) dopamine receptor [1] is 58%; in the assay listed under Sus scrofa it was 55%. The result in assay [2] was inactive.

For `O=C(CCCc1cn(-c2ccc([N+](=O)[O-])cc2)nn1)NCCN1CCN(c2cccc(Cl)c2Cl)CC1`, the Activity was found to be 39% at D(3) dopamine receptor [1] and 37% in assay [3]. In addition, the outcome in [2] was inactive.

On to `COc1ccc(-n2cc(CCCC(=O)NCCN3CCN(c4ccccc4OC)CC3)nn2)cc1`, for which the outcome in assay [2] was inactive. The molecule also came in with an Activity in the assay listed under Sus scrofa of 56%.

For the molecule `O=C(NCCCCN1CCN(c2cccc(Cl)c2Cl)CC1)c1cn(-c2ccc([N+](=O)[O-])cc2)nn1`, the Activity on D(3) dopamine receptor [1] worked out at 95%; in the assay listed under Sus scrofa it was 48%; on D(2) dopamine receptor [7], 33%; on D(2) dopamine receptor [8] it was 53%. In addition, the Ki on D(3) dopamine receptor [4] amounted to 0.001 µM; on D(4) dopamine receptor, 0.28 µM; on D(2) dopamine receptor [5], 0.049 µM; at D(1A) dopamine receptor, 0.81 µM; on D(2) dopamine receptor [6], 0.053 µM; in [9], 0.017 µM. In addition, the result in assay [2] was inactive.

Turning to `COc1ccccc1N1CCN(CCCCNC(=O)CCCc2cn(-c3ccc([N+](=O)[O-])cc3)nn2)CC1`, the Activity at D(3) dopamine receptor [1] worked out at 51%; in the assay listed under Sus scrofa, 83%; on D(2) dopamine receptor [7] it was 39%; on D(2) dopamine receptor [8], 52%. In addition, the result in [2] was inactive.

Turning to `COc1ccc(-n2cc(C(=O)NCCCCN3CCN(c4ccccc4OC)CC3)nn2)cc1`, the Activity at D(3) dopamine receptor [1] worked out at 57%; in the assay listed under Sus scrofa, 64%. Also, the outcome in assay [2] was inactive.

`COc1ccc(-n2cc(CCCC(=O)NCCCCN3CCN(c4ccccc4Cl)CC3)nn2)cc1`: the values for the Activity at D(3) dopamine receptor [1] and in the assay listed under Sus scrofa were 38% and 58%, respectively. Also, the outcome in assay [2] was inactive.

With `O=C(NCCCCN1CCN(c2ccccc2Cl)CC1)c1cn(-c2ccc([N+](=O)[O-])cc2)nn1`, the Activity on D(3) dopamine receptor [1] and in the assay filed under Sus scrofa was 61% throughout. In addition, the result in assay [2] was inactive.

`COc1ccccc1N1CCN(CCCCNC(=O)c2cn(-c3ccc([N+](=O)[O-])cc3)nn2)CC1`: the Activity came out at 58% on D(3) dopamine receptor [1], 73% in the assay listed under Sus scrofa and 38% on D(2) dopamine receptor [8]. Also, in assay [2], the outcome was inactive.

Take `O=C(NCCN1CCN(c2cccc(Cl)c2Cl)CC1)c1cn(-c2ccc([N+](=O)[O-])cc2)nn1`: the Activity stood at 52% at D(3) dopamine receptor [1] and 47% in the assay filed under Sus scrofa. Moreover, the outcome in assay [2] was inactive.

Regarding `COc1ccccc1N1CCN(CCNC(=O)c2cn(-c3ccc([N+](=O)[O-])cc3)nn2)CC1`, the Ki at D(3) dopamine receptor [4] came to 0.0049 µM; at D(4) dopamine receptor, 0.14 µM; on D(2) dopamine receptor [5], 0.75 µM; on D(1A) dopamine receptor, 4.1 µM; on D(2) dopamine receptor [6], 0.47 µM; in assay [9], 0.0065 µM. Moreover, the outcome in assay [2] was inactive. Further, the Activity in the assay listed under Sus scrofa is 80%.

`COc1ccc(-n2cc(C(=O)NCCN3CCN(c4ccccc4OC)CC3)nn2)cc1`: the outcome in [2] was inactive. In the assay listed under Sus scrofa, this molecule gave an Activity of 56%.

Consider `COc1ccc(-n2cc(CCCC(=O)NCCCCN3CCN(c4ccccc4OC)CC3)nn2)cc1`, for which the Activity stood at 46% on D(3) dopamine receptor [1], 72% in the assay filed under Sus scrofa and 33% on D(2) dopamine receptor [8]. In assay [2], the result was inactive.

Consider `COc1ccc(-n2cc(C(=O)NCCCCN3CCN(c4cccc(Cl)c4Cl)CC3)nn2)cc1`, for which, at D(3) dopamine receptor [1], the Activity is 76%. Moreover, the inhibition constant Ki amounted to 0.0049 µM at D(3) dopamine receptor [4]; 0.32 µM at D(4) dopamine receptor; 0.044 µM on D(2) dopamine receptor [5]; 1.7 µM on D(1A) dopamine receptor; 0.068 µM on D(2) dopamine receptor [6]; 0.046 µM in [9]. The result in assay [2] was inactive.

Regarding `O=C(CCCc1cn(-c2ccc([N+](=O)[O-])cc2)nn1)NCCCCN1CCN(c2ccccc2Cl)CC1`, the Activity came out at 51% on D(3) dopamine receptor [1] and 64% in the assay listed under Sus scrofa. Besides, in [2], the result was inactive.

For the molecule `COc1ccccc1N1CCN(CCNC(=O)CCCc2cn(-c3ccc([N+](=O)[O-])cc3)nn2)CC1`, the result in assay [2] was inactive. In the assay listed under Sus scrofa, the Activity is 43%.

For the molecule `COc1ccc(-n2cc(CCCC(=O)NCCCCN3CCN(c4cccc(Cl)c4Cl)CC3)nn2)cc1`, the Activity came to 71% at D(3) dopamine receptor [1] and 43% on D(2) dopamine receptor [8]. Also, the Ki on D(3) dopamine receptor [4] worked out at 0.0093 µM; on D(4) dopamine receptor, 0.2 µM; on D(2) dopamine receptor [5], 0.12 µM; at D(1A) dopamine receptor, 1.8 µM; on D(2) dopamine receptor [6], 0.042 µM; in [9] it was 0.042 µM. In addition, the outcome in assay [2] was inactive.

`COc1ccc(-n2cc(C(=O)NCCN3CCN(c4cccc(Cl)c4Cl)CC3)nn2)cc1`: the Activity at D(3) dopamine receptor [1] turned out to be 40%; in the assay filed under Sus scrofa it was 39%. In [2], the outcome was inactive.

For `COc1ccc(-n2cc(CCCC(=O)NCCN3CCN(c4cccc(Cl)c4Cl)CC3)nn2)cc1`, the Activity at D(3) dopamine receptor [1] was 42%; in assay [3], 41%. For the same molecule, the result in [2] was inactive.

With `O=C(CCCc1cn(-c2ccc([N+](=O)[O-])cc2)nn1)NCCCCN1CCN(c2cccc(Cl)c2Cl)CC1`, the Activity at D(3) dopamine receptor [1] came out at 76%; at D(2) dopamine receptor [8] it was 43%. Moreover, the inhibition constant Ki came out at 0.0057 µM at D(3) dopamine receptor [4]; 0.24 µM on D(4) dopamine receptor; 0.083 µM on D(2) dopamine receptor [5]; 2.2 µM at D(1A) dopamine receptor; 0.047 µM on D(2) dopamine receptor [6]; 0.028 µM in assay [9]. The outcome in assay [2] was inactive.

A word on the Ki: it is the equilibrium dissociation constant of an inhibitor or competing ligand from its target.
